Measured values from ChEMBL document CHEMBL1133450, “Synthesis and antitumor activity of thieno-separated tricyclic purines” (2000).

Legend:
HCT-116 [1] = assay: Tested for percentage inhibition of HCT116 cell growth after 24 hr at 0.1 uM; type: functional; details: Homo sapiens, HCT-116, 24 h; values are per cent of control
Method in brief: (§1)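 HCT116 cells grown in DMEM with 2 mM L-glutamine, penicillin/streptomycin, nonessential amino acids, 10% heat-inactivated FBS, 37 °C, 5% CO2. Seeded at 500 cells/well, 72 h later refed with serum-containing medium plus DMSO vehicle or agent. CellTiter96 read-out at 24, 48 or 72 h of treatment, expressed as % of DMSO-treated cells. Mean ± SEM, n = 3-5. Student's t-test, significance p < 0.05.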

HCT-116 [2] = assay: Tested for HCT116 cell growth as percentage of control after 72 hr at 10 uM; details: Homo sapiens, HCT-116, 72 h
HCT-116 [3] = assay: Tested for percentage inhibition of HCT116 cell growth after 48 hr at 1 uM; type: functional; details: Homo sapiens, HCT-116, 48 h; values are per cent of control; method in brief: as §1
HCT-116 [4] = assay: Tested for percentage inhibition of HCT116 cell growth after 72 hr at 0.1 uM; type: functional; details: Homo sapiens, HCT-116, 72 h; values are per cent of control; method in brief: as §1
HCT-116 [5] = assay: Tested for HCT116 cell growth as percentage of control after 48 hr at 100 uM, (p<0.005); details: Homo sapiens, HCT-116, 48 h
HCT-116 [6] = assay: Tested for percentage inhibition of HCT116 cell growth after 48 hr at 10 uM; type: functional; details: Homo sapiens, HCT-116, 48 h; values are per cent of control; method in brief: as §1
HCT-116 [7] = assay: Tested for HCT116 cell growth as percentage of control after 24 hr at 100 uM; details: Homo sapiens, HCT-116, 24 h
HCT-116 [8] = assay: Tested for HCT116 cell growth as percentage of control after 24 hr at 10 uM; details: Homo sapiens, HCT-116, 24 h
HCT-116 [9] = assay: Tested for percentage inhibition of HCT116 cell growth after 24 hr at 1 uM; type: functional; details: Homo sapiens, HCT-116, 24 h; values are per cent of control; method in brief: as §1
HCT-116 [10] = assay: Tested for percentage inhibition of HCT116 cell growth after 72 hr at 100 uM, (p<0.05); type: functional; details: Homo sapiens, HCT-116, 72 h; values are per cent of control; method in brief: as §1
HCT-116 [11] = assay: Tested for HCT116 cell growth as percentage of control after 72 hr at 1 uM; details: Homo sapiens, HCT-116, 72 h
HCT-116 [12] = assay: Tested for HCT116 cell growth as percentage of control after 48 hr at 0.1 uM; details: Homo sapiens, HCT-116, 48 h
HCT-116 [13] = assay: Tested for percentage inhibition of HCT116 cell growth after 48 hr at 100 uM, (p<0.05); type: functional; details: Homo sapiens, HCT-116, 48 h; values are per cent of control; method in brief: as §1
HCT-116 [14] = assay: Tested for percentage inhibition of HCT116 cell growth after 72 hr at 0.1 uM, (p<0.05); type: functional; details: Homo sapiens, HCT-116, 72 h; values are per cent of control; method in brief: as §1
HCT-116 [15] = assay: Tested for HCT116 cell growth as percentage of control after 24 hr at 10 uM; details: Homo sapiens, HCT-116, 24 h; remark: listed apart in the source

Work on `Nc1ncnc2c1sc1nc[nH]c12` yielded a growth, % of control at 0.1 µM (HCT-116 [1]) of 96.1%, a growth (% of control) at 10 µM (HCT-116 [2]) of 93.8% and a growth, % of control at 1 µM (HCT-116 [3]) of 98.3%. It also gave a growth, % of control at 0.1 µM (HCT-116 [4]) of 101%, a growth, % of control at 100 µM (HCT-116 [5]) of 71.5% and a growth (% of control) at 10 µM (HCT-116 [6]) of 105%. The growth, % of control at 100 µM (HCT-116 [7]) was 82%, the growth (% of control) at 10 µM (HCT-116 [8]) was 105% and the growth, % of control at 1 µM (HCT-116 [9]) was 107%. It also gave a growth, % of control at 100 µM (HCT-116 [10]) of 51.5%, a growth, % of control at 1 µM (HCT-116 [11]) of 96.1% and a growth, % of control at 0.1 µM (HCT-116 [12]) of 105%.
`Nc1nc(O)c2sc3[nH]cnc3c2n1` showed a growth, % of control at 0.1 µM (HCT-116 [1]) of 98.7%, a growth (% of control) at 10 µM (HCT-116 [2]) of 99.5% and a growth, % of control at 100 µM (HCT-116 [13]) of 77%. For the same compound, the growth, % of control at 1 µM (HCT-116 [3]) was 95.9%, the growth, % of control at 0.1 µM (HCT-116 [14]) was 107% and the growth (% of control) at 10 µM (HCT-116 [6]) was 85%. For the same compound, the growth, % of control at 100 µM (HCT-116 [7]) was 75.8%, the growth (% of control) at 10 µM (HCT-116 [15]) was 93.2% and the growth, % of control at 1 µM (HCT-116 [9]) was 96.7%. The growth, % of control at 100 µM (HCT-116 [10]) was 76.1%, the growth, % of control at 1 µM (HCT-116 [11]) was 117% and the growth, % of control at 0.1 µM (HCT-116 [12]) was 96.8%.
